From ChEMBL document CHEMBL1153337, “Small molecule antagonists of the gonadotropin-releasing hormone (GnRH) receptor: structure-activity relationships of small heterocyclic groups appended to the 2-phenyl-4-piperazinyl-benzimidazole template” (Bioorg Med Chem Lett, 2009)

Legend:
[1] = target: T1, Gonadotropin-releasing hormone receptor (Homo sapiens, UniProt P30968); test: Antagonist activity at human recombinant GnRH receptor expressed in HEK293 cells assessed as reduction in (D-Trp6)-GnRH-stimulated IP production by whole cell assay; type: functional, cell-based
T1 sequence (P30968 whole entry): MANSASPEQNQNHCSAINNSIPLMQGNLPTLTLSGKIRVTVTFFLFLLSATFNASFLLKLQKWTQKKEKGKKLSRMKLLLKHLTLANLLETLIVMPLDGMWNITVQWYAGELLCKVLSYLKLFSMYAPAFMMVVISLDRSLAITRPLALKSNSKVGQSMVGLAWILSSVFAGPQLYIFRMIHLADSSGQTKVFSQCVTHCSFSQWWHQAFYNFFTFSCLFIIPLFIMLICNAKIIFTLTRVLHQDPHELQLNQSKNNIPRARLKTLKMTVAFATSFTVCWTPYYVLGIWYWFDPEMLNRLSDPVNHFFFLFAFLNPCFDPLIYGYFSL
In short: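 Whole-cell assay, cells stimulated with (D-Trp6)-GnRH; compound-driven reduction of inositol phosphate read as IC50.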

[2] = tested on: Rattus norvegicus; test: Change in serum leutinizing hormone level in orchidectomized rat at 30 mg/kg, po after 0.5 hrs relative to control; type: functional
In short: (§1)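 Orchidectomized rats (stable elevated LH after testosterone feedback removal), oral gavage 30 mg/kg in PEG 400 vs vehicle cohort, n = 6 per group; serum LH sampled over 24 h, relative LH with t = 0 set to 100; change = treated minus vehicle average.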

[3] = tested on: Rattus norvegicus; test: Change in serum leutinizing hormone level in orchidectomized rat at 30 mg/kg, po after 24 hrs relative to control; type: functional; in short: as §1
[4] = Oral bioavailability in orchidectomized Sprague-Dawley rat at 30 mg/kg after 1 day; type: ADME, organism-based; details: male, in vivo
In short: (§2)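 Orchidectomized SD rats, single oral dose of 30 mg/kg in PEG 400; iv arm 1 mg/kg in 20% DMSO/PEG 200 for bioavailability; one-day PK study.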

[5] = tested on: Rattus norvegicus; test: Change in serum leutinizing hormone level in orchidectomized rat at 30 mg/kg, po after 2 hrs relative to control; type: functional; in short: as §1
[6] = target: CYP3A4 (Homo sapiens, UniProt P08684); test: Inhibition of CYP3A4 at 3 uM; type: ADME
[7] = AUC (0 to alpha) in orchidectomized Sprague-Dawley rat at 30 mg/kg, po after 1 day; type: ADME, organism-based; parameters: dose 30 mg/kg, route oral; details: male, plasma; in short: as §2
[8] = target: CYP2D6 (Homo sapiens, UniProt P10635); test: Inhibition of CYP2D6 at 3 uM; type: ADME
[9] = tested on: Rattus norvegicus; test: Change in serum leutinizing hormone level in orchidectomized rat at 30 mg/kg, po after 1 hr relative to control; type: functional; in short: as §1
[10] = Clearance in orchidectomized Sprague-Dawley rat at 1 mg/kg, iv after 1 day; type: ADME, organism-based; parameters: dose 1 mg/kg, route intravenous; details: male, in vivo
In short: (§3)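 Orchidectomized SD rats, single iv dose of 1 mg/kg in 20% DMSO/PEG 200; one-day PK study.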

[11] = tested on: Rattus norvegicus; test: Change in serum leutinizing hormone level in orchidectomized rat at 30 mg/kg, po after 6 hrs relative to control; type: functional; in short: as §1
[12] = Volume of distribution at steady state in orchidectomized Sprague-Dawley rat at 1 mg/kg, iv after 1 day; type: ADME, organism-based; parameters: dose 1 mg/kg, route intravenous; details: male, in vivo, read-out: Vdss; in short: as §3
[13] = Half life in orchidectomized Sprague-Dawley rat at 30 mg/kg, po after 1 day; type: ADME, organism-based; parameters: dose 30 mg/kg, route oral; details: male, in vivo; in short: as §2
[14] = Metabolic stability in rat liver microsomes assessed as half life; type: ADME, Microsome
[15] = target: T2, Gonadotropin-releasing hormone receptor (Rattus norvegicus, UniProt P30969); test: Displacement of [125I]-(D-Trp6)-GnRH from rat GnRH receptor
T2 sequence (P30969 whole entry): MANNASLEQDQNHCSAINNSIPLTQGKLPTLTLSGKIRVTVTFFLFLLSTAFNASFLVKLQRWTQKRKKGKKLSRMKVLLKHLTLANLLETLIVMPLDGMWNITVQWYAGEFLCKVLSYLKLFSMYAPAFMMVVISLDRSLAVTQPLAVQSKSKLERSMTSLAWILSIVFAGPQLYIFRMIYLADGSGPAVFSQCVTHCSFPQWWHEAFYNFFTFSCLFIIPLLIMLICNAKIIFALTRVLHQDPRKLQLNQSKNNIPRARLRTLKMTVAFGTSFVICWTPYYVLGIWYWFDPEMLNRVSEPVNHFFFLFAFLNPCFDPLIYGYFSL
In short: (§4)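 Competition binding at overexpressed human or rat GnRH receptors against 125I-(D-Trp6)-GnRH; IC50 averaged from two independent experiments run in triplicate.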

[16] = Reduction in leutinizing hormone release in (D-Trp6)-GnRH-stimulated rat primary pituitary cells by RIA; type: functional, cell-based; details: Pituitary gland cell
In short: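 Primary rat pituitary cells stimulated with (D-Trp6)-GnRH; compound-driven reduction of LH release read as IC50.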

[17] = tested on: Rattus norvegicus; test: Change in serum leutinizing hormone level in orchidectomized rat at 30 mg/kg, po after 4 hrs relative to control; type: functional; in short: as §1
[18] = target: CYP2C9 (Homo sapiens, UniProt P11712); test: Inhibition of CYP2C9 at 3 uM; type: ADME
[19] = Solubility at pH 7.4; type: physicochemical; details: buffer
[20] = Half life in orchidectomized Sprague-Dawley rat at 1 mg/kg, iv after 1 day; type: ADME, organism-based; parameters: dose 1 mg/kg, route intravenous; details: male, in vivo; in short: as §3
[21] = target: T1, Gonadotropin-releasing hormone receptor; test: Displacement of [125I]-(D-Trp6)-GnRH from human GnRH receptor; in short: as §4

CYP2D6, sequence (P10635 whole entry): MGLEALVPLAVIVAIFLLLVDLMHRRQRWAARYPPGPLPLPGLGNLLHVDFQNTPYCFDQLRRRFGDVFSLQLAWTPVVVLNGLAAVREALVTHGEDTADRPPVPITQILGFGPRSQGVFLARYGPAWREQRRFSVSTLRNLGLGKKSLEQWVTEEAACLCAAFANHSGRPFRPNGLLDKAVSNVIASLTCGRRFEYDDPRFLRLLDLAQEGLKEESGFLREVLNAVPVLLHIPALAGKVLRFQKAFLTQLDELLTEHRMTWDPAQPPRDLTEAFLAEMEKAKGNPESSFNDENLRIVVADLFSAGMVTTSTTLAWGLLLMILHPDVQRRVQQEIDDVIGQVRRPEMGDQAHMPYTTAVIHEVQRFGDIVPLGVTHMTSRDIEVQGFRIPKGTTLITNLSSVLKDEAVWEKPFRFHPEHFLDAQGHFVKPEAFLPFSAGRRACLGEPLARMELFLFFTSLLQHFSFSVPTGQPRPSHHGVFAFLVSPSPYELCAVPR
CYP3A4, sequence (P08684 whole entry): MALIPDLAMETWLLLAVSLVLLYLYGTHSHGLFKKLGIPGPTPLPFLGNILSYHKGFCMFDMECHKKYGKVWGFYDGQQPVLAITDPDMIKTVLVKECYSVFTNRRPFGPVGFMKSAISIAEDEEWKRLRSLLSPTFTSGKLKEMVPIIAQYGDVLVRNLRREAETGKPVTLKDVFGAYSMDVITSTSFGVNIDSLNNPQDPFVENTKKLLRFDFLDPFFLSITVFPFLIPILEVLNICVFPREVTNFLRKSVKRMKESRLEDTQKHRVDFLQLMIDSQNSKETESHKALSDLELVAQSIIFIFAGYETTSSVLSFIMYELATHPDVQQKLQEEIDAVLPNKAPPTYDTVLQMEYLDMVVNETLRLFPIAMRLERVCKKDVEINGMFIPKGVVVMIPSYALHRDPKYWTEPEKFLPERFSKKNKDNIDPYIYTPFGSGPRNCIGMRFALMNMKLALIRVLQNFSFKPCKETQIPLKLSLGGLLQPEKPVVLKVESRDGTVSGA
CYP2C9, sequence (P11712 whole entry): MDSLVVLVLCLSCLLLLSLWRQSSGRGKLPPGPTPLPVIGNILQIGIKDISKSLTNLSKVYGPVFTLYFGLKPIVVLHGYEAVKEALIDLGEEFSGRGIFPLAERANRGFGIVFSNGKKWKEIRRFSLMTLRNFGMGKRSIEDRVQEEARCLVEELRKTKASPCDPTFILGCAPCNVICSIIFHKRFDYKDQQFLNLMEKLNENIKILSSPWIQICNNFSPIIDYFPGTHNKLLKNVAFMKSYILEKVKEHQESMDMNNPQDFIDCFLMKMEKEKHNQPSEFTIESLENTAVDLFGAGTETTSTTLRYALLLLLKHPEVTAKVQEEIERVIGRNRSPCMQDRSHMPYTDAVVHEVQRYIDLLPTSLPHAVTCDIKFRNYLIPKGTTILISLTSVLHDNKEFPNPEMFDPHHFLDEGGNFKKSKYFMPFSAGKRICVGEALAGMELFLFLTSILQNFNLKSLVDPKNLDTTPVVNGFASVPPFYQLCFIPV

IC50 [1]: 14 nM | bioavailability [4]: 93% | inhibition at 3 µM [6]: 73% | AUC at 24 h [7]: 3440 ng·h/mL | inhibition at 3 µM [8]: 14% | clearance [10]: 134 mL/min/kg | Vd [12]: 2.7 L/kg | half-life [13]: 222 min | half-life [14]: 21 min | IC50 [15]: 24 nM | IC50 [16]: 200 nM | inhibition at 3 µM [18]: 27% | solubility [19]: > 100 µg/mL | half-life [20]: 18 min | IC50 [21]: 7 nM
Compound: CCn1cnc(CN2CCN(c3cccc4[nH]c(-c5ccc(C(C)(C)C)cc5)nc34)CC2)c1C
Activity [2]: -0.2 | Activity [3]: -3.5 | Activity [5]: -52.8 | Activity [9]: -18 | Activity [11]: -32.3 | Activity [17]: 14.5
